# Experimental data as given in ChEMBL document CHEMBL1125076, “In vivo intracerebral microdialysis studies in rats of MPP+ analogues and related charged species” (1990).
# Assays:
# Type in all cases: functional
# Rattus norvegicus [1] = species on record: Rattus norvegicus; test: Percentage of basal lactate efflux before starting the drug perfusion (15 min) with average basal level 689+/-103 pmol/min
# How it was run: (§1)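 Rat striatal microdialysis via U-shaped cellulose-membrane cannula, Ringer perfusion. Once lactate efflux stabilized, test compound perfused as 10 mM solution in Ringer for 15–150 min. Dialysate mixed on-line with lactate dehydrogenase (5 mg/mL) and 0.5 mM NAD+ in carbonate buffer pH 9.5. NADH formed was separated by C18 HPLC (0.05 M phosphate, pH 6.8) and detected electrochemically at 650 mV. Samples injected every 5 min. Change expressed as % of basal. At least duplicate experiments.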
# Rattus norvegicus [2] = species on record: Rattus norvegicus; test: Percentage of basal lactate efflux before starting the drug perfusion (1 min) with average basal level 689+/-103 pmol/min
# Rattus norvegicus [3] = species on record: Rattus norvegicus; test: (§2) Percentage of basal lactate efflux before starting the drug perfusion (150 min) with average basal level 689+/-103 pmol/min
# Rattus norvegicus [4] = species on record: Rattus norvegicus; test: as §2; how it was run: as §1; remark: listed apart in the source
SMILES,Basal (Rattus norvegicus [1]) [%],Basal (Rattus norvegicus [2]) [%],also measured
C[n+]1ccc(C(C)(C)C)cc1,106,,
C[n+]1ccccc1-c1ccccc1,160,,
C[n+]1ccc(-c2ccccc2)cc1,280,210,
C[n+]1ccc(-c2ccccc2)nc1,102,,
C[n+]1cccc(-c2ccccc2)c1,240,,
"c1ccc2c(c1)CCNC2 [1,2,3,4-TETRAHYDROISOQUINOLINE]",,,Basal (Rattus norvegicus [3]): 98%
Cc1ccccc1-c1cc[n+](C)cc1,,155,
Cc1cc(-c2ccccc2)cc[n+]1C,,200,
Cc1ccc(-[n+]2ccc(C)cc2)cc1,230,180,
C[n+]1cccc2ccccc21,190,,Basal (Rattus norvegicus [4]): 200%
